This is a sample that favours compounds with a hit; in the whole collection about 11% have one here.
G6PDH CS: L. mesenteroides G6PDH inhibition counter-screen; Purified L. mesenteroides G6PDH, diaphorase/resazurin coupled fluorescence, 45 min; inhibition, % at 5 µM; 0.12% of 200,000 active; AID 1020
Lmaj promast: Leishmania major promastigote growth inhibition | inhibition, % at 10 µM | Leishmania major promastigotes, resazurin fluorescence viability | 9% of 200,000 active;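 note: promastigotes grown with compound for 44 hours at 28 °C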
Diaph act CS: diaphorase activation or chemical reduction counter-screen; 0.005% of 190,000 active; AID 1229; Diaphorase/resazurin coupled assay, resorufin fluorescence, 16 min; stronger effect = higher value; 1 = vehicle wells, 0 = NADH-free wells; activation factor at 20 µM;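 active = diaphorase activity raised at least twofold by the compound at 20 µM; inactive = activation factor below 2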
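Material: purified diaphorase enzyme from Clostridium kluyveri / Medium: HEPES pH 7.4 buffer with MgCl2 and Tween 20 / Schedule: enzyme reaction of 16 min at room temperature / Measured by: resorufin fluorescence, excitation 544 nm, emission 590 nm / Evaluation: rise in resorufin formation, marking diaphorase activation or chemical reduction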
Diaph inh CS: counter-screen for diaphorase-based assays: diaphorase inhibitors and chemical oxidizers. inhibition, % at 20 µM. diaphorase resazurin-to-resorufin fluorescence, NADH, 16 min; bacterial (C. kluyveri) enzyme, not human. 0.69% of 190,000 active;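 active = primary screen inhibition at 20 µM above a set limit, cut at about 50% in these data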;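 note: plate controls were DMSO with full reaction for no effect and wells lacking NADH for full effect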
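Assay system – diaphorase enzyme from Clostridium kluyveri · Amount – diaphorase 0.14 U/mL (working solution) · Times – reaction incubation of 16 min at room temperature · Controls – No-NADH positive control and DMSO neutral control · Signal – resorufin fluorescence 544/590 nm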
WT yeast gro inh: growth inhibition of WT yeast, mitochondrial fusion screen. mitochondrial fusion phenotypic screen, WT strain. inhibition, % at 10 µM. 2.1% of 190,000 active; in the data active = inhibition above about 58%; tested in S. cerevisiae
The depositor's hits bear a star; / = no result given. Cut-off read from the data, not from the text of the source, unless noted: active = inhibition above about 50%; inactive = the rest.

SMILES | G6PDH CS | Lmaj promast | Diaph act CS | Diaph inh CS | WT yeast gro inh
CCCOP(=O)(OCCC)C(Nc1ccc(C(=O)O)cc1)c1ccccc1 (configuration not stated) | 19.5 | -3.5 | 1 | -1.4 | -6.5
CCOC(=O)c1ccc(S(=O)(=O)Nc2cc(C(=O)O)ccc2Cl)cc1 | 8.4 | -0.8 | 0.9 | 8.1 | -14.7
Clc1ccc(COc2cccc(CNCc3ccncc3)c2)cc1 | 9.1 | 94.0* | 0.9 | 5.0 | 34.0
CCn1cc(C(=O)NCCCN2CCCC(C)C2)c(=O)c2cc(S(=O)(=O)N3CCc4ccccc4C3)ccc21 (configuration not stated) | 4.1 | 99.7* | 0.8 | 15.6 | 5.8
Fc1ccc(Oc2ccc3nnc(C(F)(F)F)n3n2)cc1 | 3.0 | 7.8 | 0.9 | 6.5 | -7.9
Cc1cc(Cl)c(OCCOCCN2CCCC(C)C2)c(Br)c1 (configuration not stated) | 12.6 | 98.7* | 0.9 | 13.3 | 24.3
COc1cc(CNCCc2c[nH]c3ccccc23)ccc1OCc1ccc(F)cc1 | 1.7 | 100.4* | 1.2 | -17.5 | 86.2*
Cc1cc([N+](=O)[O-])nn1CCCC(=O)Nc1sc2c(c1C(N)=O)CCC(C)C2 (configuration not stated) | 10.2 | 69.4* | 1 | 3.1 | 9.1
O=c1nc2s/c(=C\c3ccc(-c4ccccc4[N+](=O)[O-])o3)c(=O)n2nc1-c1ccccc1 | 31.9 | -9.8 | 0.3 | 68.9* | -1.7
CC(C)CN(CC(C)C)C(=O)C12CCC(C)(C(=O)C1)C2(C)C (configuration not stated) | -17.9 | 0.1 | 0.9 | 5.0 | -14.2
O=C1C2C3c4ccccc4C(c4ccccc43)C2C(=O)N1Cc1cccnc1 (configuration not stated) | 1.8 | 8.2 | 0.9 | 14.6 | -16.4
CCOC(=O)c1c(-c2ccccc2)csc1NC(=O)c1cc2ccccc2oc1=O | -27.2 | -4.1 | 0.9 | 13.8 | 9.5
O=C(C1=C[C@H](C2CCCCC2)C[C@H](OCc2ccc(CO)cc2)O1)N1CCN(Cc2ccccc2)CC1 | 17.6 | 34.7 | 0.7 | 30.8 | 72.0*
COCCCNC(=O)Cn1c(=O)n(Cc2ccc(C(=O)NCCc3ccc(OC)c(OC)c3)cc2)c(=O)c2ccccc21 | 4.6 | 11.1 | 1 | 1.3 | -9.3
FC(F)(F)Oc1ccc(NC(=S)NCCCN2CCOCC2)cc1 | 8.6 | 39.8 | 0.9 | 5.9 | -13.5
O=C(O)CCc1ccc(-c2cccs2)n1CCc1ccccc1 | 14.7 | -1.5 | 1.1 | -8.7 | -0.8
CCc1ccccc1OCCCCN1CCCC1 | -11.3 | 94.5* | 0.9 | 9.6 | 4.3
CC[n+]1c(/C=C2\Sc3ccccc3N2C)ccc2cccc(C)c21 | 7.4 | 100.5* | 1.6 | -57.2 | 64.3
CCc1ccc(CN2CCCC(CNS(=O)(=O)c3ccc(OC)cc3)C2)cc1 (configuration not stated) | 8.7 | 84.0* | 1 | 3.1 | 4.1
Cc1nn(C)c(C)c1CCC(=O)O | 12.3 | -4.7 | / | / | 5.8
OCCN1CCN(c2ncnc3c2c(-c2ccccc2)cn3-c2ccc(Br)cc2)CC1 | -4.7 | 36.6 | 1 | 0.9 | 84.7*
CC(=O)c1ccc(NC(=O)C(C)N2CCN(C/C=C/c3ccccc3)CC2)cc1 (configuration not stated) | 3.8 | 86.2* | 1 | 3.0 | -18.6
OCCNCCOCCOc1ccccc1-c1ccccc1 | 2.1 | 61.6* | 0.9 | 9.2 | 13.7
N/C(=N\OC(=O)/C=C/c1ccc(Br)cc1)c1ccccn1 | 2.8 | 77.1* | 1.1 | -7.7 | 7.2
CCN(CC)CCN(Cc1cc2cc(C)c(C)cc2[nH]c1=O)C(=S)NCc1ccco1 | 10.2 | 60.0* | 1 | -1.6 | -0.6
SMILES | G6PDH CS | Lmaj promast | Diaph act CS | Diaph inh CS | WT yeast gro inh
O=C(CSc1nnc2c(n1)[nH]c1ccccc12)OCc1ccccc1 | 3.3 | 79.3* | 0.9 | 13.3 | 2.3
O=C(COc1ccc(Cl)cc1Br)NC(=O)NCc1ccccc1 | -1.9 | -4.5 | 0.9 | 10.9 | 3.4
CN1CCN(c2ccc(NC(=O)c3ccc4c(c3)OCO4)cc2)CC1 | -0.8 | -2.0 | 0.9 | 9.0 | -2.2
COc1ccc(NC(=O)OCCn2c([N+](=O)[O-])cnc2C)cc1 | -2.3 | 53.5* | 0.8 | 15.9 | -16.1
O=C(CN1CCN(c2ccc(F)cc2)CC1)N1CCC(Cc2ccccc2)CC1 | -3.2 | 87.5* | 0.8 | 22.3 | 40.3
O=C(Cc1ccccc1)Nc1ccccc1N1CCN(c2ccccc2)CC1 | 2.6 | 8.0 | 1 | 3.5 | 1.2
CC(=O)N/N=C/C1=CCC2CC1C2(C)C (configuration not stated) | -0.3 | 6.7 | 0.9 | 8.7 | 13.1
N#Cc1c(N)nc2c(c1N)CC(CCl)O2 (configuration not stated) | 7.7 | 56.9* | 1 | -1.0 | -1.8
O=C(C1CCCN(S(=O)(=O)c2cccs2)C1)N1CCc2ccccc2C1 (configuration not stated) | 1.3 | 4.3 | 0.8 | 19.5 | 3.2
CC1CCCN(Cc2cccc(Oc3ccccc3)c2)C1 (configuration not stated) | 9.7 | 99.8* | 1 | 3.7 | 1.0
N#C/C(=C\c1cccc([N+](=O)[O-])c1)c1nnc2n1CCCCC2 | 14.9 | 60.9* | 0.9 | 8.6 | -7.8
COc1ccc(Oc2cn[nH]c2-c2ccc(O)cc2O)cc1 | 17.7 | 57.7* | 0.9 | 10.1 | 21.2
COCCNCCOc1ccccc1-c1ccccc1 | -3.9 | 85.3* | 1 | 4.5 | 0.2
COc1ccc(/C(C)=N/OCC(=O)N=Nc2c(O)[nH]c3ccc(Br)cc23)cc1 | 8.1 | -4.7 | 0.9 | 6.9 | 1.9
COc1ccc(CC(=O)OCc2nnc(-c3ccccc3)o2)cc1 | 4.5 | -1.4 | 0.9 | 5.5 | 12.0
COC(=O)c1cc(NC2c3ncccc3C(=O)N2Cc2ccccc2)cc(C(=O)OC)c1 (configuration not stated) | 1.1 | 52.9* | 0.9 | 10.9 | 19.2
C/C=C/c1ccc(OCCN2CCc3ccccc3C2)c(OC)c1 | 0.8 | 29.1 | 0.9 | 14.2 | 7.9
Cc1ccccc1NC(=O)COC(=O)CCc1ccccc1 | 2.4 | -6.0 | 0.7 | 26.5 | -0.9
COc1ccc(S(=O)(=O)Nc2ccccn2)c(C)c1C | 9.5 | -3.8 | 0.9 | 8.6 | -31.3
Cc1cccc(NC(=O)C2SC(=Nc3c(C)cccc3C)C(C(=O)N3CCOCC3)=C2N)c1 (configuration not stated) | -11.9 | 0.4 | 0.8 | 17.9 | 9.4
CC1=C(C(=O)Nc2ccccc2C(F)(F)F)C(c2ccc(C)s2)NC(=S)N1 (configuration not stated) | 5.8 | 10.1 | 1 | 1.4 | 18.7
Cc1cc(NCCCn2ccnc2)n2ncc(-c3ccc(Cl)cc3)c2n1 | 0.1 | 99.9* | 1.2 | -15.7 | 63.9*
COc1cc(SC)ccc1C(=O)Nc1ncc(C)s1 | 1.8 | 66.5* | 0.8 | 23.1 | 10.6
CCOc1cc(CNCc2cccs2)ccc1OCC(=O)NC(C)(C)C | 10.1 | 5.0 | 1 | 1.2 | -5.1
